Screening results from PubChem.
Hits are enriched below; roughly 2.3% of the tested compounds scored in any of these assays.
TRPC6 inhibitor: mouse TRPC6 channel inhibition; B-score at 10 µM; HEK293-TRPC6, membrane potential dye, ACh-evoked depolarization; active compounds read low; 1.1% of 310,000 active; AID 2553;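 active = B-score under library mean minus 3 SD, initial fluorescence not abnormally high, positive integrated signal ratio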;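 note: B-score derived from integrated fluorescence ratio over the kinetic read; more negative B-score means stronger inhibition of depolarization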
Target sequence (Q61143 whole entry, looked up): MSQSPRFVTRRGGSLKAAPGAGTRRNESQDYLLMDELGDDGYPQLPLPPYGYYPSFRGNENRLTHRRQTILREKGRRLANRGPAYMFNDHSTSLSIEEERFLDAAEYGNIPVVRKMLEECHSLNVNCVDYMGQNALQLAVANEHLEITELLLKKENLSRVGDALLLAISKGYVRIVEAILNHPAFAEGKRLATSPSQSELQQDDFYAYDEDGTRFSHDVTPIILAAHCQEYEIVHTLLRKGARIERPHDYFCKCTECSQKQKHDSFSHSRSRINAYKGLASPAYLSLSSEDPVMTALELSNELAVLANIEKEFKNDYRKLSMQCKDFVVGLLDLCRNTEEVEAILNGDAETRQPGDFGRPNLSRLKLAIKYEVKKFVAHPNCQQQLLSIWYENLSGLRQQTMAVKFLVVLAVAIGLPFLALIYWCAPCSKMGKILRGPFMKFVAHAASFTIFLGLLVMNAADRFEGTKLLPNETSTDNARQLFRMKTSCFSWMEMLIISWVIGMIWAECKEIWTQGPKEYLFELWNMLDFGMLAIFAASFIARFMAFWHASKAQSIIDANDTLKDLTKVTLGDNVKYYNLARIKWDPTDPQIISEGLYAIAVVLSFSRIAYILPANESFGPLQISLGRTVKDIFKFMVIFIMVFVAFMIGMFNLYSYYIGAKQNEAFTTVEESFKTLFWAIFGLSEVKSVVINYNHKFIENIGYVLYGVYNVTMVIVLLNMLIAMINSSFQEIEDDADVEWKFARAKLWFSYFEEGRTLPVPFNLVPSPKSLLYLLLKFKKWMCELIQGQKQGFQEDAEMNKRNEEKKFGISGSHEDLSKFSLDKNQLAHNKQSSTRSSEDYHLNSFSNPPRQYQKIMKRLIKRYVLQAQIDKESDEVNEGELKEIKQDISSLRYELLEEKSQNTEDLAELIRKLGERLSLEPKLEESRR
TRPC4 inh: blocks the mouse TRPC4 cation channel | HEK293 TRPC4beta/mu-opioid, DAMGO-evoked Fluo4 calcium flux; active compounds read low | AID 2247 | B-score at 10 µM | 0.39% of 300,000 active;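 active = B-score over 3 SD under the library average, no early fluorescence shift, positive overall ratio signal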
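System: stable TRPC4beta/mu-opioid receptor HEK293 cells; Dosing: single-point compound dosing; Measured by: Fluo4 Ca2+ flux fluorescence; Read-out basis: per-well B score of integrated baseline-normalized Fluo4 ratio.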
TRPC4 act: opens the mouse TRPC4 cation channel; 0.49% of 310,000 active; Q9QUQ5; AID 2237; HEK293 TRPC4beta/mu-opioid, Fluo4 calcium fluorescence; active compounds read high; B-score at 10 µM;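 active = B-score above 5 SD of library B-scores, and initial fluorescence ratio not above library mean plus 5 SD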;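 note: positive B-score marks a calcium rise read as TRPC4 activation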
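Test system: HEK293 cells stably co-expressing mouse TRPC4beta and mu-opioid receptor | Schedule: Fluo4 dye loading 45 min at room temperature, 110 s recording | Measured by: Kinetic Fluo4 calcium fluorescence, 5 s baseline at 1 Hz | Evaluation: B score of integrated ratio | Controls: Buffer (low) and maximal DAMGO (high)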
TRPC4 potent: TRPC4 (mouse) allosteric potentiation; Q9QUQ5; 0.42% of 310,000 active; B-score at 10 µM; AID 2227; HEK293 TRPC4beta/mu-opioid, DAMGO EC20, Fluo-4 Ca2+ flux; active compounds read high;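 active = B-score of calcium response area above 5 SD of library B-scores, with initial fluorescence ratio within 5 SD of library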;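 note: B-score of integrated fluorescence ratio over time as area under calcium response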
TRPC6 activator: mouse TRPC6 channel activation | HEK293-TRPC6 membrane potential dye fluorescence; active compounds read high | B-score at 10 µM | 0.13% of 310,000 active | AID 2550;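 active = B-score of the integrated fluorescence ratio above library mean plus 3 SD, and starting fluorescence ratio within library mean plus 5 SD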;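 note: higher score means more depolarization so channel activation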
TRPC4 sel inh 2: mouse TRPC4 off-target activity of TRPC6 inhibitors, second screen | inhibition, % at 10 µM | AID 2776 | HEK293 TRPC4/MOR, membrane potential dye fluorescence; channel activated by saturating DAMGO dose | shares compounds with TRPC6 inhibitor | 42% of 920 active;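 active = compounds whose fluorescence signal differed from control wells by over 3 SD, either direction, in both duplicate plates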
TRPC4 spec: selectivity of TRPC6 inhibitors: effect on mouse TRPC4. shares compounds with TRPC6 inhibitor. HEK293 TRPC4/mu-opioid, membrane potential fluorescence. activity change, negative = inhibition, % at 10 µM. 61% of 920 active;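 active = rise or fall in signal beyond 3 SD of buffer-only wells in both replicate plates, either sign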;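 note: integrated kinetic ratio of fluorescence range over baseline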
HEK293 MPD ctr 2-1: second check of TRPC6 inhibitor effects in parental HEK293 cells | shares compounds with TRPC6 inhibitor | parental HEK293 membrane potential dye fluorescence; maximal acetylcholine challenge after compound addition | signal change vs control, % at 10 µM | 31% of 920 active | AID 2779;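 active = membrane potential signal moving either way by over 3 SD of the maximum-effect control, in both duplicate plates, meaning non-specific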
HEK293 MPD ctr-1: counter-screen for TRPC6 inhibitors: effect in parental HEK293 cells. 60% of 920 active. parental HEK293 membrane potential dye fluorescence. AID 2780. membrane potential signal change, % at 10 µM. shares compounds with TRPC6 inhibitor;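 active = membrane potential signal shifting up or down by more than 3 SD of buffer-only wells, on both duplicate plates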
HEK293 MPD ctr-2: counter-screen for TRPC6 modulators: effect in parental HEK293 cells; membrane potential dye fluorescence; AID 488924; 51% of 2,400 active; membrane potential signal change, % at 10 µM; shares compounds with TRPC6 inhibitor;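 active = membrane potential signal moves up or down beyond 5 SD from buffer-only wells, on both duplicate plates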
HEK293 MPD ctr 2-2: second check of TRPC6 modulator effects in parental HEK293 cells. shares compounds with TRPC6 inhibitor. inhibition, % at 10 µM. AID 488926. 14% of 2,400 active. membrane potential dye fluorescence; after compound, maximal acetylcholine stimulation;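 active = membrane potential signal drops by more than 5 SD from the mean control signal, in both duplicate plates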;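 note: plate controls were acetylcholine ECmax control wells for no effect and buffer only wells for full effect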
TRPC4 ctr mod: selectivity of TRPC6 modulators against mouse TRPC4 | shares compounds with TRPC6 inhibitor | HEK293 TRPC4/mu-opioid, membrane potential fluorescence | percent change from control (negative = decrease, positive = increase), % at 10 µM | 69% of 2,400 active;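 active = membrane potential signal moved up or down beyond 5 SD of buffer control wells, in both duplicate plates, actives on both sides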;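 note: plate controls were assay buffer wells for no effect and DAMGO maximal-effect wells for full effect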
TRPC4/MOR inh 2: second check of whether TRPC6 modulators also affect mouse TRPC4; shares compounds with TRPC6 inhibitor; HEK293 TRPC4/mu-opioid, membrane potential dye fluorescence; stimulated with maximal-effect DAMGO; inhibition, % at 10 µM; 55% of 2,400 active; AID 488928;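 active = drop in membrane potential signal beyond 5 SD of the control wells in both duplicate plates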;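 note: TRPC4 counter screen for TRPC6 hits run under conditions tuned for TRPC6 not TRPC4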
TRPC6 inh conf: confirmation of mouse TRPC6 inhibitors; shares compounds with TRPC6 inhibitor; HEK293-TRPC6, membrane potential dye, ACh-evoked depolarization; inhibition, % at 10 µM; 43% of 3,300 active;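 active = fluorescence ratio falls more than 5 SD below the full-stimulation control mean, in both duplicate runs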;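 note: integrated fluorescence ratio of peak minus minimum over baseline after agonist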
TRPC6 act confirm: mouse TRPC6 activator confirmation. shares compounds with TRPC6 inhibitor. HEK293-TRPC6 membrane potential dye fluorescence, FDSS. activation, % at 10 µM. 11% of 2,800 active;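 active = ratio signal rise beyond 5 SD above unstimulated control wells' mean, seen in both duplicate runs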;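 note: plate controls were buffer EC0 wells for no effect and acetylcholine ECmax response for full effect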
The depositor's hits bear a star; i = inactive; . = no result given; ! = repeats disagree.

SMILES	TRPC6 inhibitor	TRPC4 inh	TRPC4 act	TRPC4 potent	TRPC6 activator	HEK293 MPD ctr-2	HEK293 MPD ctr 2-2	TRPC4 ctr mod	TRPC4/MOR inh 2	TRPC6 inh conf	TRPC6 act confirm	others
CSC1=N/C(=C\c2ccc(Cl)cc2)C(=O)N1N(C)C	i	i	i	i	i	.	.	.	.	.	.
Cc1cc(C(=O)N/N=C/c2c(C)[nH]n(-c3ccccc3)c2=O)n[nH]1	-7.91*	i	i	i	i	.	.	.	.	i	i	TRPC4 sel inh 2=i;TRPC4 spec=-23.2%*;HEK293 MPD ctr 2-1=i;HEK293 MPD ctr-1=-328.0%*
CCOc1ccc(N(C)S(=O)(=O)c2ccc3[nH]cc(C(=O)NCC(OC)OC)c(=O)c3c2)cc1	-5.49*	i	i	i	i	i	i	i	i	i	i
Cc1ccc(CCNC(=O)C2CCCN(S(=O)(=O)c3cccc4nsnc34)C2)cc1 (stereo not given)	-5.95*	i	i	i	i	i	i	i	i	i	i
COc1ccccc1NS(=O)(=O)c1cc(C(=O)NCC(C)(C)N2CCOCC2)ccc1C	i	i	i	i	i	.	.	.	.	.	.
COCCOC(=O)C(C#N)c1nc2ccccc2nc1N1CCN(Cc2ccccc2)CC1 (stereo not given)	-6.17*	i	i	i	i	i	i	i	36.0%*	i	i
COc1ccc(CCNC(=O)Nc2ccccc2[N+](=O)[O-])cc1	i	i	i	i	i	.	.	.	.	.	.
COc1ccccc1NC(=O)Nc1cnccn1	i	i	i	i	i	.	.	.	.	.	.
Cn1nccc1C(=O)N1CCC(Cc2ccccc2)CC1	i	i	i	i	i	.	.	.	.	.	.
CCS(=O)(=O)c1nn2c(N)c(/C=C3/C=CC(=O)C(OC)=C3)c(=O)nc2s1	i	i	i	i	i	.	.	.	.	.	.
CCCc1cc(NCCCN(C)C)n2c(nc3ccccc32)c1C#N	-6.78*	i	i	i	i	.	.	.	.	63.3%*	i	TRPC4 sel inh 2=62.0%*;TRPC4 spec=-36.0%*;HEK293 MPD ctr 2-1=42.5%*;HEK293 MPD ctr-1=-454.0%*
CC(=O)OCCc1c2ccccc2c(CCCN(C)C)c2ccccc12	-6.11*	i	i	i	i	-87.0%*	i	-18.0%*	67.0%*	48.0%*	i
CN1CCN(c2ccc(S(=O)(=O)N3CCCCC3)cc2NC(=O)COc2ccc(F)cc2)CC1	-5.9*	i	i	10*	i	i	i	10.5%*	74.5%*	i	i
O=C(NC1CCCC1)C(c1ccccn1)N(C(=O)c1csnn1)c1ccc(F)cc1 (stereo not given)	i	i	i	i	i	.	.	.	.	.	.
Nc1nc(N)c2c(n1)CCCC2	i	i	i	i	i	.	.	.	.	.	.
CSc1ccc(S(=O)(=O)N2CCN(Cc3ccc4c(c3)OCO4)CC2)cc1	-4.98*	i	i	i	i	i	i	i	i	39.5%*	i
O=C(CCN1C(=O)/C(=C/c2ccc3c(c2)OCO3)SC1=S)Nc1cccc(C(=O)O)c1	i	i	i	i	i	.	.	.	.	.	.
COCCN(CC1CCCN(C2Cc3ccccc3C2)C1)C(=O)c1cccc(C)c1 (stereo not given)	i	i	i	i	i	.	.	.	.	.	.
COCCN1C(=O)c2ccccc2C(C(=O)Nc2ccc3c(c2)OCCO3)C1c1ccc(F)cc1 (stereo not given)	i	i	i	i	i	.	.	.	.	.	.
Clc1ccccc1OCCCCN1CCCC1	i	.	i	i	i	.	.	.	.	.	.
Cc1cc(C(F)(F)F)n2nc(-c3cnn(C)c3C(F)(F)F)c(Br)c2n1	i	i	i	i	i	.	.	.	.	.	.
COc1ccccc1C(=O)C1CCCN(C(=O)c2cn3cc(Cl)ccc3n2)C1 (stereo not given)	-8.19*	i	i	i	i	.	.	.	.	i	i	TRPC4 sel inh 2=i;TRPC4 spec=0.1%*;HEK293 MPD ctr 2-1=i;HEK293 MPD ctr-1=0.3%*
CN(c1ccccc1)P(=O)(N(C)c1ccccc1)N(C)c1ccccc1	-9.51*	i	i	i	i	.	.	.	.	66.2%*	.	TRPC4 sel inh 2=i;TRPC4 spec=28.9%*;HEK293 MPD ctr 2-1=i;HEK293 MPD ctr-1=14.8%*
COc1ccc(-c2nc(-c3cccs3)c(-c3cccs3)[nH]2)cc1OC	-5.52*	i	i	i	i	i	i	i	i	i	i
Cc1ccc(NC(=O)CSc2nc3ccccc3c(=O)n2CCCN2CCCCC2)cc1C	-7.88*	i	i	i	i	.	.	.	.	i	i	TRPC4 sel inh 2=33.0%*;TRPC4 spec=5.6%*;HEK293 MPD ctr 2-1=219.0%*;HEK293 MPD ctr-1=9.0%*
Cn1c(=O)c2c(nc(N3CCCCCC3)n2Cc2cccc3ccccc23)n(C)c1=O	-8.83*	i	i	13*	i	.	.	.	.	i	i	TRPC4 sel inh 2=i;TRPC4 spec=i;HEK293 MPD ctr 2-1=i;HEK293 MPD ctr-1=i
Cc1cc(=O)n2nc(N3CCCC(C(=O)N4CCc5ccccc54)C3)sc2n1 (stereo not given)	-8.73*	i	i	i	i	.	.	.	.	i	i	TRPC4 sel inh 2=i;TRPC4 spec=i;HEK293 MPD ctr 2-1=i;HEK293 MPD ctr-1=i
COC(=O)C1CN(C(=O)COc2ccc(Cl)cc2Cl)c2ccccc2O1 (stereo not given)	i	i	i	i	i	.	.	.	.	.	.
COC(=O)c1ccsc1NC(=O)CN1CCN(Cc2ccc3c(c2)OCO3)CC1	-6.65*	i	i	i	i	.	.	.	.	i	.	TRPC4 sel inh 2=i;TRPC4 spec=19.1%*;HEK293 MPD ctr 2-1=389.0%*;HEK293 MPD ctr-1=16.3%*
CCC(=O)N1CCN(c2ccccc2NC(=O)c2cccs2)CC1	i	i	i	i	i	.	.	.	.	.	.
